In brackets after ≈: the same amount, converted by molar mass.
Experiments:
[1] = system: Sclerotinia sclerotiorum; test: Inhibition of spore germination of Sclerotinia sclerotiorum KACC 41065; type: functional, organism-based
Summary of the method: (§1)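 Glyceollins were tested at 10, 25, 50, 100, 250 and 500 μg/mL against a 1% DMSO control, with spore suspension at 1.0 × 10^8 spores/mL. 100 μL aliquots went on glass slides in triplicate and were kept in a moist chamber at 25 C for 24 h. Slides were fixed in lactophenol-cotton blue, about 200 spores were counted for germ tubes, and germination was expressed relative to control.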

[2] = system: Phytophthora capsici; test: Inhibition of spore germination of Phytophthora capsici KACC 40157; type: functional, organism-based; summary of the method: as §1
[3] = system: Phytophthora capsici; test: Inhibition of spore germination of Phytophthora capsici KACC 40157 at 100 ug/mL measured 3 hr post dose; type: functional; details: KACC 40157, 3 h
[4] = system: Phytophthora capsici; test: Inhibition of spore germination of Phytophthora capsici KACC 40157 at 100 ug/mL measured 2 hr post dose; type: functional; details: KACC 40157, 2 h
[5] = system: Phytophthora capsici; test: Inhibition of spore germination of Phytophthora capsici KACC 40157 at 25 ug/mL measured 4 hr post dose; type: functional; details: KACC 40157, 4 h
[6] = system: Phytophthora capsici; test: Inhibition of spore germination of Phytophthora capsici KACC 40157 at 25 to 100 ug/mL; type: functional, organism-based; details: TDE = time-dependent effect
[7] = system: Botrytis cinerea; test: Inhibition of spore germination of Botryotinia fuckeliana KACC 40573 at 100 to 500 ug/mL; type: functional; summary of the method: as §1
[8] = system: Fusarium oxysporum; test: Inhibition of spore germination of Fusarium oxysporum KACC 41083 at 100 to 500 ug/mL; type: functional; summary of the method: as §1
[9] = system: Sclerotinia sclerotiorum; test: Inhibition of spore germination of Sclerotinia sclerotiorum KACC 41065 at 500 ug/mL; type: functional; summary of the method: as §1
[10] = system: Phytophthora capsici; test: Inhibition of spore germination of Phytophthora capsici KACC 40157 at 250 ug/mL; type: functional; summary of the method: as §1
[11] = system: Phytophthora capsici; test: Inhibition of spore germination of Phytophthora capsici KACC 40157 at 100 ug/mL; type: functional
[12] = system: Botrytis cinerea; test: Inhibition of spore germination of Botryotinia fuckeliana KACC 40573; type: functional, organism-based; summary of the method: as §1
[13] = system: Fusarium oxysporum; test: Inhibition of spore germination of Fusarium oxysporum KACC 41083; type: functional, organism-based; summary of the method: as §1
[14] = system: Botrytis cinerea; test: Antifungal activity against Botryotinia fuckeliana KACC 40573 measured 2 to 4 days post dose by two fold dilution method; type: functional
Summary of the method: (§2)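 Two-fold dilution MIC in potato dextrose broth tubes. The DMSO-dissolved sample was serially diluted to final 10, 25, 50, 100, 250, 500 and 750 μg/mL, then inoculated with 10 μL spore suspension (1 × 10^8 spores/mL, from 10-day cultures). Tubes were incubated 2-4 days at 28 C; the control tube held spores only. MIC was the lowest concentration with no visible growth.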

[15] = system: Sclerotinia sclerotiorum; test: Antifungal activity against Sclerotinia sclerotiorum KACC 41065 measured 2 to 4 days post dose by two-fold dilution method; type: functional; summary of the method: as §2
[16] = system: Phytophthora capsici; test: Antifungal activity against Phytophthora capsici KACC 40157 measured 2 to 4 days post dose by two fold dilution method; type: functional; summary of the method: as §2
[17] = system: Fusarium oxysporum; test: Antifungal activity against Fusarium oxysporum KACC 41083 measured 2 to 4 days post dose by two-fold dilution method; type: functional; summary of the method: as §2
[18] = system: Botrytis cinerea; test: Antifungal activity against Botryotinia fuckeliana KACC 40573 assessed as inhibition of radial growth at 0.6 mg/disk incubated for 4 to 6 days by disk diffusion method; type: functional
Summary of the method: (§3)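 Disk diffusion on PDA in 9 cm dishes. Sample in DMSO at 40 mg/mL; paper disks loaded with 5 or 15 μL, dried, and set equidistantly. A 6 mm agar plug of the pathogen was placed upside down in the centre. Plates were incubated at 25 C for 4-6 days, until solvent-control growth reached the edge. % inhibition = radial growth versus control; triplicate plates; mean ± SD of three experiments.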

[19] = system: Botrytis cinerea; test: Antifungal activity against Botryotinia fuckeliana KACC 40573 assessed as inhibition of radial growth at 0.2 mg/disk incubated for 4 to 6 days by disk diffusion method; type: functional; summary of the method: as §3
[20] = system: Sclerotinia sclerotiorum; test: Antifungal activity against Sclerotinia sclerotiorum KACC 41065 assessed as inhibition of radial growth at 0.6 mg/disk incubated for 4 to 6 days by disk diffusion method; type: functional; summary of the method: as §3
[21] = system: Sclerotinia sclerotiorum; test: Antifungal activity against Sclerotinia sclerotiorum KACC 41065 assessed as inhibition of radial growth at 0.2 mg/disk incubated for 4 to 6 days by disk diffusion method; type: functional; summary of the method: as §3
[22] = system: Phytophthora capsici; test: Antifungal activity against Phytophthora capsici KACC 40157 assessed as inhibition of radial growth at 0.6 mg/disk incubated for 4 to 6 days by disk diffusion method; type: functional; summary of the method: as §3
[23] = system: Phytophthora capsici; test: Antifungal activity against Phytophthora capsici KACC 40157 assessed as inhibition of radial growth at 0.2 mg/disk incubated for 4 to 6 days by disk diffusion method; type: functional; summary of the method: as §3
[24] = system: Fusarium oxysporum; test: Antifungal activity against Fusarium oxysporum KACC 41083 assessed as inhibition of radial growth at 0.6 mg/disk incubated for 4 to 6 days by disk diffusion method; type: functional; summary of the method: as §3
[25] = system: Fusarium oxysporum; test: Antifungal activity against Fusarium oxysporum KACC 41083 assessed as inhibition of radial growth at 0.2 mg/disk incubated for 4 to 6 days by disk diffusion method; type: functional; summary of the method: as §3

Compound	inhibition [1]	inhibition [2]	inhibition at 100 µg/mL [3]	inhibition at 100 µg/mL [4]	inhibition at 25 µg/mL [5]	inhibition [6]	inhibition (INH) [7]	inhibition (INH) [8]	inhibition at 500 µg/mL [9]	inhibition at 250 µg/mL [10]	inhibition at 100 µg/mL [11]	inhibition [12]	inhibition [13]	MIC [14]	MIC [15]	MIC [16]	MIC [17]	inhibition (INH) [18]	inhibition (INH) [19]	inhibition (INH) [20]	further results
CC1(C)C=Cc2cc3c(cc2O1)OC[C@@]1(O)c2ccc(O)cc2O[C@@H]31 [GLYCEOLLIN II]	Dose-dependent effect	Dose-dependent effect	100%	95%	50%	tde	40%	40%	100%	100%	100%	Dose-dependent effect	Dose-dependent effect	750 µg/mL (≈ 2220 µM)	50 µg/mL (≈ 148 µM)	25 µg/mL (≈ 73.9 µM)	250 µg/mL (≈ 739 µM)	22.1%	10.9%	61%	inhibition (INH) [21]: 48.2%; inhibition (INH) [22]: 40.5%; inhibition (INH) [23]: 37.5%; inhibition (INH) [24]: 40.1%; inhibition (INH) [25]: 27.4%
CC1(C)C=Cc2c(ccc3c2OC[C@@]2(O)c4ccc(O)cc4O[C@@H]32)O1 [GLYCEOLLIN I]	Dose-dependent effect	Dose-dependent effect	100%	95%	50%	tde	40%	40%	100%	100%	100%	Dose-dependent effect	Dose-dependent effect	750 µg/mL (≈ 2220 µM)	50 µg/mL (≈ 148 µM)	25 µg/mL (≈ 73.9 µM)	250 µg/mL (≈ 739 µM)	22.1%	10.9%	61%	inhibition (INH) [21]: 48.2%; inhibition (INH) [22]: 40.5%; inhibition (INH) [23]: 37.5%; inhibition (INH) [24]: 40.1%; inhibition (INH) [25]: 27.4%
C=C(C)[C@@H]1Cc2cc3c(cc2O1)OC[C@@]1(O)c2ccc(O)cc2O[C@@H]31 [GLYCEOLLIN III]	Dose-dependent effect	Dose-dependent effect	100%	95%	50%	tde	40%	40%	100%	100%	100%	Dose-dependent effect	Dose-dependent effect	750 µg/mL (≈ 2220 µM)	50 µg/mL (≈ 148 µM)	25 µg/mL (≈ 73.9 µM)	250 µg/mL (≈ 739 µM)	22.1%	10.9%	61%	inhibition (INH) [21]: 48.2%; inhibition (INH) [22]: 40.5%; inhibition (INH) [23]: 37.5%; inhibition (INH) [24]: 40.1%; inhibition (INH) [25]: 27.4%

From ChEMBL document CHEMBL3044867, “Antifungal activity of glyceollins isolated from soybean elicited with Aspergillus sojae” (2010)
